High-throughput results: PubChem, Broad Institute
Most compounds without a hit are left out; they make up all but 3.6% or so of the library.
Wnt act: Wnt/beta-catenin pathway activation; Wnt/beta-catenin reporter cell assay, activator, plate reader; activation, % at 9.35 µM; 300,000 tested, 1.2% active; AID 743398; in the data active = activation above about 30%, passing the limit was not always enough; inconclusive = no clear call, values can overlap the other calls
SR-BI DiI-HDL act: activators of SR-BI mediated HDL lipid uptake; CHO ldlA[mSR-BI] cells, DiI-HDL uptake fluorescence, 3 h; 100 = double the neutral-control signal; 320,000 tested, 0.096% active; AID 504775; activation, % at 12.5 µM;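 active = mean replicate activation of at least 60% and every replicate at or above 60%; inconclusive = mean or all-replicate condition met, but not both; inactive = mean below 60% and not all replicates reaching 60%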
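Test system: SR-BI-overexpressing, LDLR-lacking CHO cells; Medium: Ham's F12 with 0.5% BSA, HEPES 25 mM, pH 7.4; Schedule: 3 h, 37 °C; Technique: bottom-read fluorescence, 550/595 nm.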
SR-BI HDL uptake: mouse SR-BI HDL lipid transfer inhibition. Q61009. ldlA[mSR-BI] CHO cells, DiI-HDL uptake fluorescence, 3 h. inhibition, % at 12.5 µM. 320,000 tested, 0.96% active. AID 488896;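 active = mean replicate inhibition of at least 70% and a set share of replicates each scoring 70 or more; inconclusive = meets just one of the two criteria; inactive = fails both criteria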
Target sequence (Q61009 whole entry, looked up): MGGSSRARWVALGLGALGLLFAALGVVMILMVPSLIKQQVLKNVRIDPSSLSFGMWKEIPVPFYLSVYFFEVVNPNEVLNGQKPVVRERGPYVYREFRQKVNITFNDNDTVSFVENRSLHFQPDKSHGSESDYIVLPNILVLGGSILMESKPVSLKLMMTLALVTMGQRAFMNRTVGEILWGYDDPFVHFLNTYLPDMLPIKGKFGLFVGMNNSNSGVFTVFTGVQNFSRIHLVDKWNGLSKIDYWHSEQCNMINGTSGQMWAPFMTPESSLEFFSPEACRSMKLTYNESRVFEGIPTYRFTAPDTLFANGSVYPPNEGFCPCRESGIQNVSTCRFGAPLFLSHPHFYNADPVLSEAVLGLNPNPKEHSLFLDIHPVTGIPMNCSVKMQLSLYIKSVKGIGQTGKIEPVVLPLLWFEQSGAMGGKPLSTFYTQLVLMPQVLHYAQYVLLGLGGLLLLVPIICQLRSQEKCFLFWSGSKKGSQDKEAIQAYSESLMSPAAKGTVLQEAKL
MITF act: activators of MITF-driven TRPM1 promoter activity in SK-MEL-5 cells; SK-MEL-5 TRPM1-promoter luciferase, 24 h; % of positive control, neutral wells = 0; activation, % at 12.5 µM; 300,000 tested, 0.75% active; AID 588334;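 active = mean activation of at least 80% with every replicate also reaching 80%; inconclusive = mean reaches 80% but some replicate falls short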
HSF1 activator: increases HSF-1 driven luciferase reporter signal; activation, % at 9 µM; NIH3T3-HGL HSF-1 luciferase reporter, MG132, 8 h; 100% = twice DMSO control signal; 300,000 tested, 1.7% active;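 active = mean replicate activation of at least 50% with a set share of replicates each reaching 50%; inconclusive = only one of those two conditions met; inactive = mean below 50% and too few replicates reaching it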
Each line names hits and unclear results; the compound was inactive in the other large screens.

Cc1nc(C(F)(F)F)ccc1C(=O)N1CCCCCC1(C)C(=O)NCC(C)C (configuration not stated)	none (no result: SR-BI DiI-HDL act, SR-BI HDL uptake, MITF act, HSF1 activator)
O=C(NCCc1ccccc1)C1Cc2c(-c3ccc(Cl)cc3)ccnc2O1 (configuration not stated)	none (no result: SR-BI DiI-HDL act, SR-BI HDL uptake, MITF act, HSF1 activator)
Cc1ccnc(NC(=S)NC(=O)/C=C/c2ccccc2)c1	none
Cc1cccc(NC(=O)/C(C#N)=C/c2ccc(Cl)cc2)n1	none
CCOC(=O)COc1ccc2nsnc2c1	none
Oc1ccc2ccccc2c1C=Nc1ccc(Cl)cn1	Wnt act 46
CCOc1ccc(C(=O)Nc2ccc(N3CCCC3)cc2)cc1	SR-BI HDL uptake 77 (no result: Wnt act)
Cc1nn(-c2ccccc2)c(C)c1/C=N/NC(=O)c1cc(C(C)(C)C)[nH]n1	none (no result: Wnt act)
Cc1ccc2nc(-c3ccc4c(c3)OCCO4)cn2c1	none (no result: MITF act)
O=C(Nc1ccon1)c1ccc(N2CCCCC2)c([N+](=O)[O-])c1	MITF act 91
CC1=NN(c2cccc(C(=O)O)c2)C(=O)/C1=C\C=C/c1ccccc1	HSF1 activator 100 (no result: SR-BI DiI-HDL act, SR-BI HDL uptake, MITF act)
Cc1ccccc1S(=O)(=O)N1CCCc2nc(-c3ccc(F)cc3)ccc21	none (no result: SR-BI DiI-HDL act, SR-BI HDL uptake, MITF act, HSF1 activator)
O=C(Nc1ccccc1Cl)Nc1ccccc1Cl	none
C[C@H](CO)N1C[C@H](C)[C@@H](CN(C)C(=O)Nc2cccc(Oc3ccccn3)c2)OCc2cn(nn2)CCCC1=O	none (no result: SR-BI DiI-HDL act, SR-BI HDL uptake, MITF act, HSF1 activator)
CN(c1ccccc1)c1ccc(/C=C/[N+](=O)[O-])cc1	HSF1 activator 198.2
Cc1cccc(C(=O)NNC(=O)c2ccc(Cl)cc2)c1O	SR-BI HDL uptake 75 (no result: Wnt act)
CC1CCCCN1C(=O)COc1ccccc1F (configuration not stated)	HSF1 activator 56
c1ccc(-c2nnc(-c3ccccc3)o2)cc1	none (no result: Wnt act)
Cc1cc(C)cc(C(=O)N2CCC3(CC2)NCCc2[nH]cnc23)c1	none
CCCS(=O)(=O)NC(=O)C1(C)CCN(C(=O)c2ccccc2OC(C)=O)C1 (configuration not stated)	none (no result: SR-BI DiI-HDL act, SR-BI HDL uptake, MITF act, HSF1 activator)
O=C(Nc1ccc2c(c1)CCC2)Nc1ccccc1Cl	Wnt act 51.5
Cc1ccccc1OCC(=O)OCC(=O)NC1CCCC1	none (no result: SR-BI DiI-HDL act, SR-BI HDL uptake, MITF act, HSF1 activator)
COC(=O)c1cccc(OCCCN2CCC(C(O)(c3ccccc3)c3ccccc3)CC2)c1	none (no result: SR-BI DiI-HDL act, SR-BI HDL uptake, MITF act, HSF1 activator)
CCCC(=O)OC[C@H]1CN([C@H](C)c2ccccc2)S(=O)(=O)c2c(F)cccc2O1	none (no result: SR-BI DiI-HDL act, SR-BI HDL uptake, MITF act, HSF1 activator)
CCc1ccc(S(=O)(=O)n2c(C)nc3ccccc32)cc1	none (no result: MITF act)
O=C1CCC(=O)N1CCSC(=S)N1CCOCC1	Wnt act 34.5 (no result: MITF act)
O=C(c1cc(-c2ccc3c(c2)OCO3)on1)N1CCOCC1	none (no result: Wnt act)
Nc1ccccc1-n1nc2ccc3ccccc3c2n1	Wnt act 54.6 (no result: SR-BI DiI-HDL act, SR-BI HDL uptake, MITF act, HSF1 activator)
COc1ccc(NC(=S)Nc2ccccc2)cc1	none
COc1cc(C(=O)OCCCN2CCCN(CCCOC(=O)c3cc(OC)c(OC)c(OC)c3)CC2)cc(OC)c1OC	SR-BI HDL uptake 81
CCOc1ccc(NC(=O)CN(C)C(=O)c2ccccc2CCc2ccccc2)cc1OCC	SR-BI HDL uptake 94
O=C(COC(=O)Cn1cnc2ccccc21)Nc1cc2c(cc1Cl)C(=O)c1ccccc1C2=O	HSF1 activator 74.1
CCOc1ccc(OCCC(=O)OCC(=O)N2CCN(S(=O)(=O)c3ccc(Cl)cc3)CC2)cc1	HSF1 activator 87
COc1ccc(C(=S)Nc2ccc(N(C)C)cc2)cc1	Wnt act 68, HSF1 activator 60
Cc1ccc(SCCN2CCN(Cc3ccccc3)CC2)cc1	none (no result: MITF act)
CCN(CC)S(=O)(=O)c1ccc(C)c(NC(=O)CNc2cccc(S(=O)(=O)N3CCOCC3)c2)c1	none
Nc1ccc(F)c(CN2CCN(c3ncc(Cc4ccccc4)cn3)CC2)c1	none (no result: SR-BI DiI-HDL act, SR-BI HDL uptake, MITF act, HSF1 activator)
CCOC(=O)c1ccc(N2C(=O)CC(N3CCC(Nc4ccc(F)cc4)CC3)C2=O)cc1 (configuration not stated)	HSF1 activator 58 (no result: Wnt act)
O=C(O)c1cc(/C=C/c2ccc(N3CCOCC3)c([N+](=O)[O-])c2)nc2ccccc12	Wnt act 34
COc1ccc(NS(=O)(=O)c2ccc(C)c(C(=O)NNC(=O)c3ccccc3O)c2)cc1	SR-BI HDL uptake 97
O=C(Nc1ccc(Nc2ccccc2)cc1)Nc1ccccc1Cl	MITF act 101.7, HSF1 activator 56.2
CCCCOC(=O)Nc1ccc(N2CCCCC2)cc1	Wnt act 74 (no result: MITF act)
CCc1nc2ccc(C(=O)N(C)CCCN(C)C)cn2c1N(C)C(=O)C1CCCCC1	none (no result: SR-BI DiI-HDL act, SR-BI HDL uptake, MITF act, HSF1 activator)
Cc1ccc(-c2nc(N/N=C/c3cccc([N+](=O)[O-])c3)c3ccccc3n2)cc1	SR-BI HDL uptake 74
Nc1nonc1C(=O)N/N=C/c1ccc(Br)o1	none (no result: MITF act)
COc1cc(C)ccc1OCc1cc(C(=O)N2CCC(c3ccc(F)cc3)C2)no1 (configuration not stated)	Wnt act 41, MITF act 82
COC(=O)C1=C(C)NC(=O)NC1c1ccc(N2CCC(c3ccccc3)=N2)cc1 (configuration not stated)	SR-BI HDL uptake 78
Cc1cccc(NC(=O)C2CCN(S(=O)(=O)c3ccc4c(c3)NC(=O)CO4)CC2)c1C	HSF1 activator 73 (no result: SR-BI DiI-HDL act)
CCOc1ccc(C(=O)Cc2cc3cccc(OC)c3oc2=O)cc1	none
O=C(Nc1ccc2c(c1)OCCO2)C(=S)NCc1ccccc1	HSF1 activator 68.1
CCN(CC)c1ccc(/C=N/NC(=O)Cc2nnc(NC(=O)Nc3ccccc3)s2)cc1	SR-BI HDL uptake 91
CCOC(=O)C1=NN(C(=O)COc2ccccc2)C(O)(c2ccc(Cl)cc2)C1 (configuration not stated)	HSF1 activator 122
COc1ccc(C(=O)N2C=Cc3ccccc3C2C(N)=O)cc1 (configuration not stated)	none (no result: SR-BI DiI-HDL act, SR-BI HDL uptake, MITF act, HSF1 activator)
Cc1ccc(S(=O)(=O)/N=C(/NNC(=O)c2cccc(Cl)c2)c2ccccc2)cc1	none
Cc1ccc(C)c(S(=O)(=O)N2CCN(CC(=O)Nc3cc(C)on3)CC2)c1	HSF1 activator 71 (no result: Wnt act, SR-BI DiI-HDL act, SR-BI HDL uptake)
Nc1sc2c(c1C(=O)NCCc1ccccc1)CCCC2	none (no result: SR-BI DiI-HDL act, SR-BI HDL uptake, MITF act, HSF1 activator)
Cc1cc(C(=O)Nc2cccnc2Cl)on1	none (no result: Wnt act, MITF act)
COc1cc(OC)c(N2CC(C(=O)Nc3cccc(C(=O)NC4CC4)c3)CC2=O)cc1Cl (configuration not stated)	none (no result: HSF1 activator)
CC(C)[C@@H](C)/C=C/[C@@H](C)[C@H]1CC[C@@H]2[C@]1(C)CCC1[C@]23C=C[C@]2(C[C@@H](O)CC[C@]12C)N(c1ncc(C(F)(F)F)cc1Cl)O3 (some centres not stated)	none (no result: SR-BI DiI-HDL act, SR-BI HDL uptake, MITF act, HSF1 activator)
COc1ccccc1/C=C/C(=O)c1cc(Br)ccc1OC(=O)c1ccco1	HSF1 activator 103
Cc1cc(=O)oc2c(C)c(OC(C)C(=O)NCC(O)c3ccccc3)ccc12 (configuration not stated)	MITF act inconclusive, HSF1 activator 51
Cc1ccc(SCc2cc(-c3ccc(Cl)cc3)no2)cc1	none (no result: Wnt act)
